# Assay results published in publication PMC2922024 (Neuroscience letters, 2010).
# Positions of bridges follow the written chain, without caps; N, C: chain ends. Residues, ends and D or L forms follow the SMILES beside them.
# Columns and labels:
# [1] = Free GsMTx4 in media with or without serum; format: in vitro ADME
# [2] = test system: PC12 cells; assay: Neurite outgrowth from PC12 cells; format: cell-based, rat; conditions: NGF 50 ng/ml alone, 48 h
# In short: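 Rat PC12 cells were grown in high-glucose DMEM with 10% FBS, penicillin/streptomycin and 10 mM Hepes at 37 °C in 5% CO2. They were seeded at 4 × 10^4 per well, adhered overnight, then left untreated or given NGF (50 ng/ml final) for 48 h. Phase-contrast images were scored blinded: three random fields per well, at least 4 wells, fields of more than 10 cells, at least 250 cells per experiment. The percentage was calculated per image, and the longest neurite per bearing cell was averaged. Groups were compared by one-way ANOVA with Tukey–Kramer.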
Molecule,"free concentration ([1]; culture media with 10% serum, mean (total) concentration 100 μM GsMTx4)",free drug concentration in media as share of the total ([1]; media with 10% serum),length of the longest neurite per NBC ([2]; untreated approximately 10 μm),percentage of neurite bearing cells ([2]; untreated ~1%)
"CC(C)C[C@@H]1NC(=O)[C@@H](NC(=O)CN)CSSC[C@@H]2NC(=O)[C@@H]3CSSC[C@@H](C(=O)N[C@@H](CC(N)=O)C(=O)N[C@@H](Cc4ccccc4)C(=O)N[C@@H](CO)C(=O)N[C@@H](Cc4ccccc4)C(N)=O)NC(=O)[C@H](CC(C)C)NC(=O)[C@H](CCCCN)NC(=O)[C@H](Cc4ccccc4)NC(=O)[C@H](CC(C)C)NC(=O)[C@H](CCCCN)NC(=O)[C@H](CO)NC(=O)[C@H](CSSC[C@H](NC(=O)[C@H](CCCCN)NC(=O)[C@H](Cc4c[nH]c5ccccc45)NC(=O)[C@H](Cc4c[nH]c5ccccc45)NC(=O)[C@H](Cc4ccccc4)NC(=O)[C@H](CCC(=O)O)NC1=O)C(=O)N[C@@H](CC(N)=O)C(=O)N1CCC[C@H]1C(=O)N[C@@H](CC(N)=O)C(=O)N[C@@H](CC(=O)O)C(=O)N[C@@H](CC(=O)O)C(=O)N[C@@H](CCCCN)C(=O)N3)NC(=O)[C@H](CCCCN)NC(=O)[C@H](CC(C)C)NC(=O)[C@H](CCCCN)NC(=O)[C@@H]1CCCN1C(=O)[C@H](CCCNC(=N)N)NC2=O [GsMTx4] (H-GCLEFWWKCNPNDDKCCRPKLKCSKLFKLCNFSF-NH2; disulfide 2-17, 9-23, 16-30)",~ 5 μM,about 5%,,
"nerve growth factor (protein, UniProt P01139 122-241, looked up, Beta-nerve growth factor) Beta-nerve growth factor: SSTHPVFHMGEFSVCDSVSVWVGDKTTATDIKGKEVTVLAEVNINNSVFRQYFFETKCRASNPVESGCRGIDSKHWNSYCTTTHTFVKALTTDEKQAAWRFIRIDTACVCVLSRKATRRG",,,~ 20 μm,~ 20%
